The target of data set [1] is T1, Glutamate receptor ionotropic, AMPA (Rattus norvegicus) (UniProt P19491+P19492+P19493+P19490). Description: Dissociation constant(Kb) for Ionotropic glutamate receptor AMPA was determined from inhibition of currents activated by 10(uM) AMPA in Xenopus oocytes expressing rat cerebral cortex poly(A)+ RNA. The class given is functional, cell-based. The note with it: Oocyte.

The nature of data set [2]: Selectivity index for the inhibition of NMDA receptors was estimated by dividing Kb AMPA by Kb NMDA.
Data set [3] can be described thus: Partition coefficient (logP). The class given is physicochemical. The note with it: octanol/water.
The species entered for a further data set is Mus musculus. Description: Anticonvulsant activity was measured by mouse maximal electroshock (MES) assay. The class given is functional. Summed up:
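Mice; compounds dissolved in 0.05 M Tris, given iv; tested at peak activity 2 min after injection (one compound with slower onset tested at 15 min). Maximal electroshock seizure protection scored; ED50 by Litchfield and Wilcoxon analysis.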
In general terms: In the maximal electroshock model the usual endpoint is tonic extension of the hind limbs.

For data set [4], the target named is Glutamate receptor ionotropic, NMDA 1 (Rattus norvegicus, UniProt P35439). Kind of data set: Potency for the N-methyl-D-aspartate glutamate receptor 1 glycine site by displacement of [3H]5,7-dichlorokynurenic acid (DCKA) binding in rat brain cortical membranes. The class given is cell membranes, Membrane. (Displacement assays read how much labelled ligand stays bound in the presence of the test substance.)

In data set [5] the target is T1, Glutamate receptor ionotropic, AMPA (Rattus norvegicus). Description: Dissociation constant(Kb) for Ionotropic glutamate receptor AMPA as inhibition of currents activated by 10 uM AMPA in Xenopus oocytes expressing rat cerebral cortex poly(A)+ RNA. The class given is functional, cell-based. The note with it: Oocyte.

The compound `Cc1c(C#N)cc2nc(O)c(O)nc2c1[N+](=O)[O-]` registered a Kb in data set [1] of 590 nM. Moreover, the Selectivity index in data set [2] is 20.

In the case of `CCc1cc2nc(O)c(O)nc2c([N+](=O)[O-])c1Br`, the logP (commonly a log measure of how a compound divides between an organic and an aqueous phase) in data set [3] is 1.04. Also, it took a dose of 11 mg/kg to reach the 50% effect level in the data set listed under Mus musculus (ED50). The IC50 (usually the concentration at which inhibition is half-maximal) in data set [4] stood at 82 nM. For `Cc1cc2nc(O)c(O)nc2c([N+](=O)[O-])c1Cl`, in that order: 0.44, 1.9 mg/kg and 45 nM. For `Cc1c(C#N)cc2[nH]c(=O)c(=O)[nH]c2c1[N+](=O)[O-]`, in data set [4], the IC50 worked out at 73 nM. Same read-out and setting: to `O=c1[nH]c2cc3ccccc3cc2[nH]c1=O` belongs 16000 nM; to `CCc1cc2[nH]c(=O)c(=O)[nH]c2c([N+](=O)[O-])c1CC`, 160 nM; to `CCSc1c(Cl)cc2nc(O)c(O)nc2c1[N+](=O)[O-]`, 640 nM.

In data set [3], `O=c1[nH]c2cc(Cl)c(Cl)c([N+](=O)[O-])c2[nH]c1=O` [LICOSTINEL] came in with a logP of 0.21. Also, the ED50 (as a rule, the dose that gives a 50% effect, or the effect in half of the subjects) in the data set filed under Mus musculus is 4 mg/kg. The compound also showed an IC50 in data set [4] of 5.9 nM.

Turning to `Oc1nc2cc3c(cc2nc1O)OCO3`, the IC50 in data set [4] was above 100000 nM. In turn, `O=[N+]([O-])c1c2c(cc3nc(O)c(O)nc13)CCC2` registered a Kb in data set [1] of 17000 nM. Moreover, the Selectivity index in data set [2] is 20.

On to `Cc1cc([N+](=O)[O-])c2[nH]c(=O)c(=O)[nH]c2c1`, for which the IC50 in data set [4] came to 9300 nM. As to `Cc1c(Cl)cc2[nH]c(=O)c(=O)[nH]c2c1[N+](=O)[O-]`, the logP in data set [3] came out at 0.49. Besides, in data set [4], the IC50 stood at 4.7 nM. In the case of `CCc1c(Cl)cc2nc(O)c(O)nc2c1[N+](=O)[O-]`, in data set [4], the IC50 worked out at 130 nM. Turning to `CCOc1c(F)cc2nc(O)c(O)nc2c1[N+](=O)[O-]`, the half-inhibitory concentration (IC50) in data set [4] was 3600 nM. In turn, `Cc1c(F)cc2nc(O)c(O)nc2c1[N+](=O)[O-]` gave a logP in data set [3] of 0.08. The same compound returned an ED50 in the data set filed under Mus musculus of 1.8 mg/kg. Moreover, in data set [4], the IC50 was found to be 95 nM.

Turning to `CCc1cc2[nH]c(=O)c(=O)[nH]c2cc1CC`, in data set [4], the IC50 came to 1800 nM. `CCc1cc2[nH]c(=O)c(=O)[nH]c2cc1Cl`: the IC50 in data set [4] came to 1400 nM. With `Cc1cc2nc(O)c(O)nc2c([N+](=O)[O-])c1C`, the Selectivity index in data set [2] was 79. This compound displayed a logP in data set [3] of 0.58. Moreover, the 50% effect level in the data set filed under Mus musculus (ED50) was put at a dose of 2.6 mg/kg. For the same compound, in data set [4], the IC50 came out at 29 nM. This compound also had a Kb in data set [5] of 3100 nM. On to `O=c1[nH]c2cc3c(c([N+](=O)[O-])c2[nH]c1=O)CCC3`, for which the IC50 in data set [4] stood at 3100 nM. In data set [4], `N#Cc1cc([N+](=O)[O-])c2[nH]c(=O)c(=O)[nH]c2c1` yielded an IC50 of 2800 nM. Compound `Cc1c(Br)cc2nc(O)c(O)nc2c1[N+](=O)[O-]` returned a lipophilicity (logP) in data set [3] of 0.61. This compound had an ED50 in the data set listed under Mus musculus of 2 mg/kg. In addition, the IC50 in data set [4] came out at 8.7 nM. Turning to `Cc1c(Cl)cc2nc(O)c(O)nc2c1[N+](=O)[O-]`, the Selectivity index in data set [2] was 440. Besides, the ED50 in the data set filed under Mus musculus was 1.2 mg/kg. In data set [5], this compound returned a Kb of 3500 nM. As to `CCCCOc1c(F)cc2nc(O)c(O)nc2c1[N+](=O)[O-]`, the IC50 in data set [4] is 4300 nM. On to `Cc1c(Cl)cc2nc(O)c(O)nc2c1N`, for which the IC50 in data set [4] was 150 nM.

For the compound `COc1cc2nc(O)c(O)nc2cc1Br`, the concentration for half-maximal inhibition (IC50) in data set [4] came to 1000 nM. In the case of `Nc1c(F)cc2nc(O)c(O)nc2c1[N+](=O)[O-]`, in data set [4], the IC50 is 11000 nM. Still for that read-out and setting: to `COc1cc2[nH]c(=O)c(=O)[nH]c2c(OC(C)=O)c1OC` belongs 53000 nM. The same measure, in the same setting: to `COc1c(F)cc2[nH]c(=O)c(=O)[nH]c2c1[N+](=O)[O-]` belongs 1900 nM; to `Cc1cc2nc(O)c(O)nc2cc1Cl`, 780 nM.

In turn, `COc1cc2[nH]c(=O)c(=O)[nH]c2cc1OC` displayed an IC50 in data set [4] of 17000 nM. Take `COc1c(Br)cc2[nH]c(=O)c(=O)[nH]c2c1[N+](=O)[O-]`: in data set [4], the IC50 turned out to be 64 nM. The compound `O=[N+]([O-])c1c(OCCCc2ccccc2)c(F)cc2nc(O)c(O)nc12` returned an IC50 in data set [4] of 4000 nM.

As to `CCc1cc2nc(O)c(O)nc2c([N+](=O)[O-])c1Cl`, in data set [3], the logP came to 0.92. The ED50 in the data set filed under Mus musculus came out at 4.5 mg/kg. In data set [4], this compound came in with an IC50 of 29 nM. As for `O=[N+]([O-])c1c(Br)c(Br)cc2nc(O)c(O)nc12`, the logP in data set [3] came out at 0.74. In the data set filed under Mus musculus, this compound returned an ED50 of 7.3 mg/kg. The IC50 in data set [4] came to 20 nM. In data set [4], `Cc1cc2[nH]c(=O)c(=O)[nH]c2cc1C` gave an IC50 of 3300 nM. `Oc1cc2nc(O)c(O)nc2cc1O`: the half-inhibitory concentration (IC50) in data set [4] is above 100000 nM.

In data set [4], `Oc1nc2cc3c(cc2nc1O)CCC3` had an IC50 of 15000 nM. `COc1c(Cl)cc2[nH]c(=O)c(=O)[nH]c2c1[N+](=O)[O-]` had a half-maximal inhibitory concentration (IC50) in data set [4] of 150 nM. Regarding `COc1cc2[nH]c(=O)c(=O)[nH]c2c(O)c1OC`, the IC50 in data set [4] came out at 17000 nM.

Values taken from ChEMBL document CHEMBL1129955, “Structure-activity relationships of alkyl- and alkoxy-substituted 1,4-dihydroquinoxaline-2,3-diones: potent and systemically active antagonists for the glycine site of the NMDA receptor” (J Med Chem, 1997).
